Reference: ChEMBL document CHEMBL1165965, “Synthesis and structure-activity relationships of 1,2,3,4-tetrahydropyrido[2,3-b]pyrazines as potent and selective inhibitors of the anaplastic lymphoma kinase” (Bioorg Med Chem, 2010)

Tests used:
[1] = target: Mitogen-activated protein kinase 6 (Homo sapiens) (UniProt Q16659); assay: Inhibition of ERK3 at 1 uM
[2] = target: cAMP-dependent protein kinase catalytic subunit alpha (Homo sapiens) (UniProt P17612); assay: Inhibition of PKAC-alpha at 1 uM
[3] = target: Serine/threonine-protein kinase PLK3 (Homo sapiens) (UniProt Q9H4B4); assay: Inhibition of PLK3 at 1 uM
Serine/threonine-protein kinase PLK3 (Homo sapiens), sequence (Q9H4B4 whole entry, looked up): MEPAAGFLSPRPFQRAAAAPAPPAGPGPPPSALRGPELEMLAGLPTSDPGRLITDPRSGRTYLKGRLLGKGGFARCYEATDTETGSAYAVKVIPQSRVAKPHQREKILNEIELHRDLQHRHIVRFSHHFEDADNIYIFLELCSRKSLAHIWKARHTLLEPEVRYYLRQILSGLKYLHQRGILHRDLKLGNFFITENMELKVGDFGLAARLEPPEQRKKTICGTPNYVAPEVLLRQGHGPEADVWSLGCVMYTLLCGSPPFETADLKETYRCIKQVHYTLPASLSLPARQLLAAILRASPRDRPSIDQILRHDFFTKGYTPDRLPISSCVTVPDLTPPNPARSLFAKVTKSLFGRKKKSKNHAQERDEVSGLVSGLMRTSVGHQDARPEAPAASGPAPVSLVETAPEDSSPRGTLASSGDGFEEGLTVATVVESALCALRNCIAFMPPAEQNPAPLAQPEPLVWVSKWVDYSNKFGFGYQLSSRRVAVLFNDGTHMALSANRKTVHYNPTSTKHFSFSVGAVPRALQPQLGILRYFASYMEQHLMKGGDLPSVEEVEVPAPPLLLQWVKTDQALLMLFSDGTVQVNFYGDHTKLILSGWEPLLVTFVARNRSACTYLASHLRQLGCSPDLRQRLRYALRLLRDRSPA

[4] = target: Tyrosine-protein kinase Fes/Fps (Homo sapiens) (UniProt P07332); assay: Inhibition of FES at 1 uM
Procedure, shortened: (§1)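 Single-concentration screen using Ambit Bioscience KINOMEscan technology across a panel of 250–400 kinases. Per-kinase inhibition from this screen was summarized as S(90), the fraction of kinases inhibited by more than 90%.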

[5] = target: Epithelial discoidin domain-containing receptor 1 (Homo sapiens) (UniProt Q08345); assay: Inhibition of DDR1 at 1 uM; procedure, shortened: as §1
Epithelial discoidin domain-containing receptor 1 (Homo sapiens), sequence (Q08345 whole entry, the tested form may be a part): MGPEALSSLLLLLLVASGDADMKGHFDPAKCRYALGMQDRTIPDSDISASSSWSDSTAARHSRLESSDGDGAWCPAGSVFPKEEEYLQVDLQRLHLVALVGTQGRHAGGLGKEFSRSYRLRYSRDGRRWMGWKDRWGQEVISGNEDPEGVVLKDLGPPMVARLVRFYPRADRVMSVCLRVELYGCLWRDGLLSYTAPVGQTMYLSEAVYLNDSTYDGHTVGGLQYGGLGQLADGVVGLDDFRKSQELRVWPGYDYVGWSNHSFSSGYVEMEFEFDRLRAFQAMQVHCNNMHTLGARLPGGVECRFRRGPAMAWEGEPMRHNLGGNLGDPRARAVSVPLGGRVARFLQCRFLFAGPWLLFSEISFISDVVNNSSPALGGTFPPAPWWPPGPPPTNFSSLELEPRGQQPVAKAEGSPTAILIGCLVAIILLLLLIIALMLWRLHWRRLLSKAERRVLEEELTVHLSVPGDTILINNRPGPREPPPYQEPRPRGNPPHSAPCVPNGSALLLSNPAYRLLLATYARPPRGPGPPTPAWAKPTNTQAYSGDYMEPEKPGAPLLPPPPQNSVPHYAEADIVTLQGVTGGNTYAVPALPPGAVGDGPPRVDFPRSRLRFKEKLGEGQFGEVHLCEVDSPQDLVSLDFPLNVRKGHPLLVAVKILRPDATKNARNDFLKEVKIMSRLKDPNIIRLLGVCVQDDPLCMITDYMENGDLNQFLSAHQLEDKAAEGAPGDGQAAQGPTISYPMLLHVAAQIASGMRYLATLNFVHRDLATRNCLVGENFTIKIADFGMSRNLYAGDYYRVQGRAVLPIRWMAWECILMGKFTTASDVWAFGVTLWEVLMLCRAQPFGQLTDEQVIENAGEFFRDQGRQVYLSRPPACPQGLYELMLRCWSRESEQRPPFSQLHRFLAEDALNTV

[6] = target: Cyclin-dependent kinase 16 (Homo sapiens) (UniProt Q00536); assay: Inhibition of PCTK1 at 1 uM
Cyclin-dependent kinase 16 (Homo sapiens), sequence (Q00536 whole entry): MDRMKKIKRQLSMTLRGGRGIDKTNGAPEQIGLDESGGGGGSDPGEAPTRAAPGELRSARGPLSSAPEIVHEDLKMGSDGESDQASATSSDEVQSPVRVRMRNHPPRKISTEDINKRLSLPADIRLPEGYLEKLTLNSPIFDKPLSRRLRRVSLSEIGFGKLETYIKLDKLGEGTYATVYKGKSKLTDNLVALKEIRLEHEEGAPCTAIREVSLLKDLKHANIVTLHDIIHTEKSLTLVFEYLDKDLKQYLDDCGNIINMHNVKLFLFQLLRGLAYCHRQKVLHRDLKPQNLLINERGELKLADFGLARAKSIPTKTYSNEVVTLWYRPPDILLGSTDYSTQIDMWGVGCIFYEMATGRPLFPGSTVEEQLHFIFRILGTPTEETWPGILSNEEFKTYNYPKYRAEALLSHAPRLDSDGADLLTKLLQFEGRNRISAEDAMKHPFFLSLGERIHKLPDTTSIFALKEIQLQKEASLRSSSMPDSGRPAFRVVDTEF

[7] = target: Activin receptor type-1-like (Homo sapiens) (UniProt P37023); assay: Inhibition of ACVRL1 at 1 uM
Procedure, shortened: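 Ambit KINOMEscan screen at a single concentration across a 250–400 kinase panel, recorded as percent inhibition. Selectivity was expressed as S(90), the fraction of kinases inhibited >90%.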

[8] = tested on: Mast/stem cell growth factor receptor Kit (Homo sapiens), P10721 [L576P]; assay: Inhibition of KIT L576P mutant at 1 uM
Mast/stem cell growth factor receptor Kit (Homo sapiens), P10721 [L576P], sequence (P10721 whole entry L576P): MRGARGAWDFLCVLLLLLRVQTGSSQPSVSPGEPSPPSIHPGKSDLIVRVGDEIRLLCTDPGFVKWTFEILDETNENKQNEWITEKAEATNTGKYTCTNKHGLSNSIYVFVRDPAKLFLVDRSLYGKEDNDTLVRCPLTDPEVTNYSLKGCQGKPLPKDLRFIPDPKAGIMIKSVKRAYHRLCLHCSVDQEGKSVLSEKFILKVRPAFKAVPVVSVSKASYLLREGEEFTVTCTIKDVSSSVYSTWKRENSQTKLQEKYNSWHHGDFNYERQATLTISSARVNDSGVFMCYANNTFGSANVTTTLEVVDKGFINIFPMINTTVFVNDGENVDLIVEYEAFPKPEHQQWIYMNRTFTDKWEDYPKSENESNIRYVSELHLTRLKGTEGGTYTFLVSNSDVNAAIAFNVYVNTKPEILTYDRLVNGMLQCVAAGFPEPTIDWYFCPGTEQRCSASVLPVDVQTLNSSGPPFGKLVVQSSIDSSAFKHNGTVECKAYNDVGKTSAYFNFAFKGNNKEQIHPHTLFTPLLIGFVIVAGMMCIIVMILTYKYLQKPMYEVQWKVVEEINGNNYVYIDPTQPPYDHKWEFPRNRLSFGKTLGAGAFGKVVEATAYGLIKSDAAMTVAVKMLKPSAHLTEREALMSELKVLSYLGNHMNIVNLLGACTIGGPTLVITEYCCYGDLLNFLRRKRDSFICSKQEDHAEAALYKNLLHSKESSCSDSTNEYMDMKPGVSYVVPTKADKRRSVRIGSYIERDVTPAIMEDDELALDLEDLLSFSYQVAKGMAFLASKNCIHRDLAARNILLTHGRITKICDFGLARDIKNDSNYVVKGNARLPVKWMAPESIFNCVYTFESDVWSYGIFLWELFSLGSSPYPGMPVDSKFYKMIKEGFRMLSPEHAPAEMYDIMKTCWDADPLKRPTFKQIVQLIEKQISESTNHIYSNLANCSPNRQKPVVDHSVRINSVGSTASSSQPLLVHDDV

[9] = target: Insulin receptor (Homo sapiens) (UniProt P06213); assay: Inhibition of INSR at 1 uM
Procedure, shortened: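 Single-concentration screen on the Ambit KINOMEscan platform, run against a panel of 250–400 kinases. Per-kinase inhibition was also summarized as S(90), the fraction of kinases inhibited by more than 90%.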

[10] = target: T1, Serine/threonine-protein kinase 17A (Homo sapiens) (UniProt Q9UEE5); assay: Inhibition of DRAK1 at 1 uM
T1 sequence (whole entry): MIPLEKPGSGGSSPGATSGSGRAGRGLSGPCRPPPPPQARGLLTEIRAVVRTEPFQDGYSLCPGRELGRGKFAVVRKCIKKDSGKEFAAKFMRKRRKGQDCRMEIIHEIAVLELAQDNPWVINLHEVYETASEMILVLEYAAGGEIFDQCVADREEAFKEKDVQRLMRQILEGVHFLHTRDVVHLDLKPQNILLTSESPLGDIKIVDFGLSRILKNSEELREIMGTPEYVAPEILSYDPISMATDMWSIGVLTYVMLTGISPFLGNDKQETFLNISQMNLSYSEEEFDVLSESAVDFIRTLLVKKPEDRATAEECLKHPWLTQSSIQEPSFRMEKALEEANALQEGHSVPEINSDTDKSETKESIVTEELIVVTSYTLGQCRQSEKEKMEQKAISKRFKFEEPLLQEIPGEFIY

[11] = tested on: Phosphatidylinositol 4,5-bisphosphate 3-kinase catalytic subunit alpha isoform (Homo sapiens), P42336 [H1047L]; assay: Inhibition of PIK3CA H1047L mutant at 1 uM
Phosphatidylinositol 4,5-bisphosphate 3-kinase catalytic subunit alpha isoform (Homo sapiens), P42336 [H1047L], sequence (P42336 whole entry H1047L, canonical isoform): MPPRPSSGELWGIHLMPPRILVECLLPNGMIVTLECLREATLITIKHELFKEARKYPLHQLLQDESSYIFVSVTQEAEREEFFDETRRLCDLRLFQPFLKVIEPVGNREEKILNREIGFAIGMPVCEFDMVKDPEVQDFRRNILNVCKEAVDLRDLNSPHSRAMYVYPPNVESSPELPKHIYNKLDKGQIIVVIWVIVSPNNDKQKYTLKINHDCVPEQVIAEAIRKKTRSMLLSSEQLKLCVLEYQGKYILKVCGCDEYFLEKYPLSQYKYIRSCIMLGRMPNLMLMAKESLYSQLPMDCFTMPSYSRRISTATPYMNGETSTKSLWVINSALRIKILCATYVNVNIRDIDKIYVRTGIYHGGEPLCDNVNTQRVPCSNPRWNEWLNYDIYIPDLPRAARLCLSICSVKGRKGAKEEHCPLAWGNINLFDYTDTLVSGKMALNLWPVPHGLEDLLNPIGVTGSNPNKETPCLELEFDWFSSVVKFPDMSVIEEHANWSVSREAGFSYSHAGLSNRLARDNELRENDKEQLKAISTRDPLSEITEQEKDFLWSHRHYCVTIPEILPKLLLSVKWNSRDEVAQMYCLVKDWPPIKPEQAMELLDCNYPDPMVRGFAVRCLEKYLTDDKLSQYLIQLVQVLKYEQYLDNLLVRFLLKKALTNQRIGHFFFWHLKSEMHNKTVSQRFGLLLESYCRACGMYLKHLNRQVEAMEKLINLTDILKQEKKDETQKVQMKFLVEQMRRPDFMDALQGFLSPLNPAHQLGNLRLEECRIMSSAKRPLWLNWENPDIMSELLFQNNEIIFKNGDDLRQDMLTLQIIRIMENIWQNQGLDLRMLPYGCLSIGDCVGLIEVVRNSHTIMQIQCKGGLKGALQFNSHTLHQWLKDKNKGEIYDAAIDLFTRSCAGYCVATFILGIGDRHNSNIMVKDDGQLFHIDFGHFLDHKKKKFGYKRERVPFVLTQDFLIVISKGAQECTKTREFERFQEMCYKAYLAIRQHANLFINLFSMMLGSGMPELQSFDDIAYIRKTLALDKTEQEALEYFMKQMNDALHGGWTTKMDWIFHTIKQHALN

[12] = tested on: Phosphatidylinositol 4,5-bisphosphate 3-kinase catalytic subunit alpha isoform (Homo sapiens), P42336 [C420R]; assay: Inhibition of PIK3CA C420R mutant at 1 uM
[13] = target: Serine/threonine-protein kinase NIM1 (Homo sapiens) (UniProt Q8IY84); assay: Inhibition of NIM1 at 1 uM
Serine/threonine-protein kinase NIM1 (Homo sapiens), sequence (Q8IY84 whole entry): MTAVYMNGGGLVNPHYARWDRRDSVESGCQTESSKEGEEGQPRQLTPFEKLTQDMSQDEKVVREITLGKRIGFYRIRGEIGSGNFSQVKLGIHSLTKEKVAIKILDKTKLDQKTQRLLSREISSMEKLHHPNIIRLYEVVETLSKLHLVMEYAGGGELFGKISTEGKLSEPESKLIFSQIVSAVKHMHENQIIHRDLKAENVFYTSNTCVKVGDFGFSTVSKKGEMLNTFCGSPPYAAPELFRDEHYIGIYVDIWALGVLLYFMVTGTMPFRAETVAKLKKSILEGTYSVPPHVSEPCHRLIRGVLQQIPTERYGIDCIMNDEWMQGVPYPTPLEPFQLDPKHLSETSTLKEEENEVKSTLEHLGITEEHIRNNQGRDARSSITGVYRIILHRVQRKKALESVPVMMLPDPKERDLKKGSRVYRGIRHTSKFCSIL

[14] = target: T2, Serine/threonine-protein kinase RIO1 (Homo sapiens) (UniProt Q9BRS2); assay: Inhibition of RIOK1 at 1 uM
T2 sequence (whole entry): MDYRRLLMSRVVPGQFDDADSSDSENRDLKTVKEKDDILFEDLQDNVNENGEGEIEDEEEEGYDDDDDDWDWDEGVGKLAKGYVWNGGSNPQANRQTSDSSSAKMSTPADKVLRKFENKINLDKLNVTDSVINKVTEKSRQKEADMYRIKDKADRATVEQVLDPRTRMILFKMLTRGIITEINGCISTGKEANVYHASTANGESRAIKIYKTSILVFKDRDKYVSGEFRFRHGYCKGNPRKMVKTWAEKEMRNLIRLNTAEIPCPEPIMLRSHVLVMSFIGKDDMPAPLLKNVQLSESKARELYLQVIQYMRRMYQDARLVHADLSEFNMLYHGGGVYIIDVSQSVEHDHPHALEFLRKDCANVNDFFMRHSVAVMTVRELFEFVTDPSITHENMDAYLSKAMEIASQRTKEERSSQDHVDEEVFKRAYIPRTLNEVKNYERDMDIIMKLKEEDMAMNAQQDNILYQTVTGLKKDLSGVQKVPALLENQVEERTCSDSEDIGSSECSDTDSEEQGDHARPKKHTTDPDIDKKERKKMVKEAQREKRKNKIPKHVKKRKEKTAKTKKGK

[15] = target: Mitogen-activated protein kinase 14 (Homo sapiens) (UniProt Q16539); assay: Inhibition of p38-alpha at 1 uM
[16] = target: Serine/threonine-protein kinase Chk2 (Homo sapiens) (UniProt O96017); assay: Inhibition of CHEK2 at 1 uM
Serine/threonine-protein kinase Chk2 (Homo sapiens), sequence (O96017 whole entry): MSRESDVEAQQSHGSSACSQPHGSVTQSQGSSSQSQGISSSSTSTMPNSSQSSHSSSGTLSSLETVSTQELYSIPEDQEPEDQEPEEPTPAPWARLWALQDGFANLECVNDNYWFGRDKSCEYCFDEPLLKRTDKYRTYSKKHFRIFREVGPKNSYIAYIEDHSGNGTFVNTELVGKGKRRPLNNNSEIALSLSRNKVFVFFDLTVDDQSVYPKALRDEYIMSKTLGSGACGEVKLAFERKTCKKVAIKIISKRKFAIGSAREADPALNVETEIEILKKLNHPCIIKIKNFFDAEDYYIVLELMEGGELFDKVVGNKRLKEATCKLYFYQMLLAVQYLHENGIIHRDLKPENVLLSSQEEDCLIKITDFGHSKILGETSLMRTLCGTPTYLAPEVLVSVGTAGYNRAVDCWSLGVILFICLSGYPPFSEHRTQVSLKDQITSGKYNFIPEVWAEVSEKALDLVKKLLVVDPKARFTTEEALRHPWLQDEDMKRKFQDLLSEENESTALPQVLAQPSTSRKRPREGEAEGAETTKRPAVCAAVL

[17] = target: T3, Mitogen-activated protein kinase 13 (Homo sapiens) (UniProt O15264); assay: Inhibition of p38-delta at 1 uM
T3 sequence (whole entry): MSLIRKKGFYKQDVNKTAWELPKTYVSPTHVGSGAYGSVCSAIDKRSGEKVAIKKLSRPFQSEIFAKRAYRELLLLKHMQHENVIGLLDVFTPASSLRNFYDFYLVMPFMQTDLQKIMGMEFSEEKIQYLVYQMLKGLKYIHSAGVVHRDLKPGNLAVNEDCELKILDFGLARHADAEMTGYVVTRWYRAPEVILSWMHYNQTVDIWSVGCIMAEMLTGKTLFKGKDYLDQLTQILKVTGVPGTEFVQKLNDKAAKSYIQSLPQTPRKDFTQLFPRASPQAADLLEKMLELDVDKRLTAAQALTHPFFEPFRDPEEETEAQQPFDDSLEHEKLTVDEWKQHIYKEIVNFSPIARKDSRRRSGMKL

SMILES | inhibition [1] [%] | inhibition [2] [%] | inhibition [3] [%] | inhibition [4] [%] | inhibition [5] [%] | inhibition [6] [%] | inhibition [7] [%] | inhibition [8] [%] | inhibition [9] [%] | inhibition [10] [%] | inhibition [11] [%] | inhibition [12] [%] | inhibition [13] [%] | inhibition [14] [%] | inhibition [15] [%] | inhibition [16] [%] | inhibition [17] [%]
CN1CCN(c2ccc(-c3cnc4c(c3)N(Cc3cc(Cl)ccc3Cl)CCN4)cn2)CC1 | < 50 | < 50 | < 50 | < 50 | < 50 | < 50 | < 50 | 98 | < 50 | < 50 | < 50 | < 50 | < 50 | < 50 | < 50 | < 50 | < 50
CN1CCN(c2ccc(-c3cnc4c(c3)N(Cc3cc(Cl)ccc3C(F)(F)F)CCN4)cn2)CC1 | < 50 | – | < 50 | < 50 | < 50 | < 50 | < 50 | 80 | < 50 | < 50 | < 50 | < 50 | < 50 | < 50 | < 50 | < 50 | < 50
CN1CCN(c2ccc(-c3cnc4c(c3)N(Cc3c(F)ccc(F)c3Cl)CCN4)cn2)CC1 | < 50 | – | < 50 | < 50 | < 50 | < 50 | < 50 | 73 | < 50 | < 50 | < 50 | < 50 | < 50 | < 50 | < 50 | < 50 | < 50
O=C(c1ccc(-c2cnc3c(c2)N(Cc2cc(Cl)ccc2C(F)(F)F)CCN3)cc1)N1CCC(N2CCCC2)CC1 | – | < 50 | < 50 | < 50 | 84 | < 50 | < 50 | – | < 50 | – | – | – | – | < 50 | < 50 | – | –
COC1CCN(C(=O)c2ccc(-c3cnc4c(c3)N(Cc3cc(Cl)ccc3C(F)(F)F)CCN4)cc2)CC1 | – | < 50 | < 50 | < 50 | < 50 | < 50 | < 50 | – | < 50 | – | – | – | – | < 50 | < 50 | – | –
FC(F)(F)c1ccc(Cl)cc1CN1CCNc2ncc(-c3ccnc(N4CCNCC4)c3)cc21 | < 50 | < 50 | < 50 | < 50 | 96 | < 50 | < 50 | 99 | < 50 | < 50 | < 50 | < 50 | < 50 | < 50 | < 50 | < 50 | < 50
CN1CCN(c2ccc(-c3cnc4c(c3)N(Cc3cc(F)ccc3F)CCN4)cn2)CC1 | < 50 | < 50 | < 50 | < 50 | < 50 | < 50 | < 50 | 75 | < 50 | < 50 | < 50 | < 50 | < 50 | < 50 | < 50 | < 50 | < 50
O=C(c1ccc(-c2cnc3c(c2)N(Cc2cc(Cl)ccc2C(F)(F)F)CCN3)cc1)N1CCCCC1 | – | < 50 | < 50 | < 50 | < 50 | < 50 | < 50 | – | < 50 | – | – | – | – | < 50 | < 50 | – | –
CC(=O)N1CCN(c2cc(-c3cnc4c(c3)N(Cc3cc(Cl)ccc3C(F)(F)F)CCN4)ccn2)CC1 | < 50 | < 50 | < 50 | < 50 | < 50 | < 50 | < 50 | 90 | < 50 | < 50 | < 50 | < 50 | < 50 | < 50 | < 50 | < 50 | < 50
O=C(O)c1ccc(-c2cnc3c(c2)N(Cc2cc(Cl)ccc2C(F)(F)F)CCN3)cc1 | – | < 50 | < 50 | < 50 | < 50 | < 50 | < 50 | – | < 50 | – | – | – | – | < 50 | < 50 | – | –
